Data published in ChEMBL document CHEMBL4689842, “EUbOPEN Chemogenomics Library wave 1” (2021).

Key:
Assay type in all cases: toxicity, cell-based
HEK-293T [1] = experiment: Multiplex assay against HEK293T; settings: human;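 on Population Tubulin-Different-Phenotype (%): share of the cells with healthy nuclei that show this phenotype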
Summary of the method: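 Cells stained live at seeding with Hoechst33342, BioTracker Green Microtubule Cytoskeleton Dye, MitoTracker Red and Annexin V Alexa Fluor 680 were imaged on a CQ1 microscope at 37°C and 5% CO2 after compound addition. Their classification by CellPathfinder machine-learning gating ran from Hoechst high-intensity objects versus normal cells, to healthy, pyknosed or fragmented nuclei among normal cells, to mitotic or apoptotic among pyknosed cells. Tubulin, mitochondrial-mass and membrane-permeability phenotypes are per cents of healthy-nucleus cells.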

HEK-293T [2] = experiment: Incucyte cell viability with HEK293T; settings: human, 10 µM, compound concentration 10 uM; further: filed as whole numbers so only -1 and 0 and 1 occur
Fibroblast = experiment: Incucyte cell viability with human fibroblast; settings: 10 µM, compound concentration 10 uM; further: filed as whole numbers so only -1 and 0 and 1 occur
[3] = 12 h, 1 µM, compound concentration 1 uM, replicate 1
[4] = 12 h, 1 µM, compound concentration 1 uM, replicate 2
[5] = 12 h, 10 µM, compound concentration 10 uM, replicate 1
[6] = 12 h, 10 µM, compound concentration 10 uM, replicate 2
[7] = 24 h, 1 µM, compound concentration 1 uM, replicate 1
[8] = 24 h, 1 µM, compound concentration 1 uM, replicate 2
[9] = 24 h, 10 µM, compound concentration 10 uM, replicate 1
[10] = 24 h, 10 µM, compound concentration 10 uM, replicate 2
[11] = 0 h, replicate number 1, timepoint 0 hours
[12] = 0 h, replicate number 2, timepoint 0 hours
[13] = 12 h, replicate number 2, timepoint 12 hours
[14] = 18 h, replicate number 1, timepoint 18 hours
[15] = 24 h, replicate number 1, timepoint 24 hours

CCOc1cc(N2CCC(O)CC2)ccc1Nc1ncc2c(n1)N(C1CCCC1)CCC(=O)N2C
Population Apoptotic (%) (HEK-293T [1]; [3]): 17%
Population Fragmented Nuclei (%) (HEK-293T [1]; [3]): 18%
Population Healthy Nuclei (%) (HEK-293T [1]; [3]): 58%
Population Hoechst High Intensity Objects (%) (HEK-293T [1]; [3]): 13%
Population Membrane Permeable-Phenotype (%) (HEK-293T [1]; [3]): 3%
Population Mitochondria Different-Phenotype (%) (HEK-293T [1]; [3]): 5%
Population Mitotic Cells (%) (HEK-293T [1]; [3]): 82%
Population Normal (%) (HEK-293T [1]; [3]): 86%
Population Pyknosed Nuclei (%) (HEK-293T [1]; [3]): 22%
Population Tubulin-Different-Phenotype (%) (HEK-293T [1]; [3]): 3%
Total Cell Count (HEK-293T [1]; [3]): 614
Population Apoptotic (%) (HEK-293T [1]; [4]): 4%
Population Fragmented Nuclei (%) (HEK-293T [1]; [4]): 6%
Population Healthy Nuclei (%) (HEK-293T [1]; [4]): 87%
Population Hoechst High Intensity Objects (%) (HEK-293T [1]; [4]): 2%
Population Membrane Permeable-Phenotype (%) (HEK-293T [1]; [4]): 1%
Population Mitochondria Different-Phenotype (%) (HEK-293T [1]; [4]): 15%
Population Mitotic Cells (%) (HEK-293T [1]; [4]): 95%
Population Normal (%) (HEK-293T [1]; [4]): 97%
Population Pyknosed Nuclei (%) (HEK-293T [1]; [4]): 5%
Population Tubulin-Different-Phenotype (%) (HEK-293T [1]; [4]): 5%
Total Cell Count (HEK-293T [1]; [4]): 1724
Population Apoptotic (%) (HEK-293T [1]; [5]): 14%
Population Fragmented Nuclei (%) (HEK-293T [1]; [5]): 18%
Population Healthy Nuclei (%) (HEK-293T [1]; [5]): 62%
Population Hoechst High Intensity Objects (%) (HEK-293T [1]; [5]): 13%
Population Membrane Permeable-Phenotype (%) (HEK-293T [1]; [5]): 4%
Population Mitochondria Different-Phenotype (%) (HEK-293T [1]; [5]): 5%
Population Mitotic Cells (%) (HEK-293T [1]; [5]): 85%
Population Normal (%) (HEK-293T [1]; [5]): 86%
Population Pyknosed Nuclei (%) (HEK-293T [1]; [5]): 19%
Population Tubulin-Different-Phenotype (%) (HEK-293T [1]; [5]): 4%
Total Cell Count (HEK-293T [1]; [5]): 550
Population Apoptotic (%) (HEK-293T [1]; [6]): 8%
Population Fragmented Nuclei (%) (HEK-293T [1]; [6]): 9%
Population Healthy Nuclei (%) (HEK-293T [1]; [6]): 86%
Population Hoechst High Intensity Objects (%) (HEK-293T [1]; [6]): 1%
Population Membrane Permeable-Phenotype (%) (HEK-293T [1]; [6]): 0%
Population Mitotic Cells (%) (HEK-293T [1]; [6]): 92%
Population Normal (%) (HEK-293T [1]; [6]): 98%
Population Pyknosed Nuclei (%) (HEK-293T [1]; [6]): 4%
Population Tubulin-Different-Phenotype (%) (HEK-293T [1]; [6]): 2%
Total Cell Count (HEK-293T [1]; [6]): 1779
Population Apoptotic (%) (HEK-293T [1]; [7]): 19%
Population Fragmented Nuclei (%) (HEK-293T [1]; [7]): 16%
Population Healthy Nuclei (%) (HEK-293T [1]; [7]): 73%
Population Hoechst High Intensity Objects (%) (HEK-293T [1]; [7]): 7%
Population Membrane Permeable-Phenotype (%) (HEK-293T [1]; [7]): 2%
Population Mitochondria Different-Phenotype (%) (HEK-293T [1]; [7]): 4%
Population Mitotic Cells (%) (HEK-293T [1]; [7]): 80%
Population Normal (%) (HEK-293T [1]; [7]): 92%
Population Pyknosed Nuclei (%) (HEK-293T [1]; [7]): 9%
Population Tubulin-Different-Phenotype (%) (HEK-293T [1]; [7]): 3%
Total Cell Count (HEK-293T [1]; [7]): 619
Population Apoptotic (%) (HEK-293T [1]; [8]): 4%
Population Fragmented Nuclei (%) (HEK-293T [1]; [8]): 26%
Population Healthy Nuclei (%) (HEK-293T [1]; [8]): 72%
Population Hoechst High Intensity Objects (%) (HEK-293T [1]; [8]): 3%
Population Membrane Permeable-Phenotype (%) (HEK-293T [1]; [8]): 0%
Population Mitochondria Different-Phenotype (%) (HEK-293T [1]; [8]): 3%
Population Mitotic Cells (%) (HEK-293T [1]; [8]): 95%
Population Normal (%) (HEK-293T [1]; [8]): 96%
Population Pyknosed Nuclei (%) (HEK-293T [1]; [8]): 1%
Population Tubulin-Different-Phenotype (%) (HEK-293T [1]; [8]): 1%
Total Cell Count (HEK-293T [1]; [8]): 2649
Population Apoptotic (%) (HEK-293T [1]; [9]): 19%
Population Fragmented Nuclei (%) (HEK-293T [1]; [9]): 13%
Population Healthy Nuclei (%) (HEK-293T [1]; [9]): 76%
Population Hoechst High Intensity Objects (%) (HEK-293T [1]; [9]): 6%
Population Membrane Permeable-Phenotype (%) (HEK-293T [1]; [9]): 8%
Population Mitochondria Different-Phenotype (%) (HEK-293T [1]; [9]): 5%
Population Mitotic Cells (%) (HEK-293T [1]; [9]): 80%
Population Normal (%) (HEK-293T [1]; [9]): 93%
Population Pyknosed Nuclei (%) (HEK-293T [1]; [9]): 9%
Population Tubulin-Different-Phenotype (%) (HEK-293T [1]; [9]): 2%
Total Cell Count (HEK-293T [1]; [9]): 597
Population Apoptotic (%) (HEK-293T [1]; [10]): 0%
Population Fragmented Nuclei (%) (HEK-293T [1]; [10]): 27%
Population Healthy Nuclei (%) (HEK-293T [1]; [10]): 70%
Population Hoechst High Intensity Objects (%) (HEK-293T [1]; [10]): 3%
Population Membrane Permeable-Phenotype (%) (HEK-293T [1]; [10]): 2%
Population Mitochondria Different-Phenotype (%) (HEK-293T [1]; [10]): 0%
Population Mitotic Cells (%) (HEK-293T [1]; [10]): 100%
Population Normal (%) (HEK-293T [1]; [10]): 96%
Population Pyknosed Nuclei (%) (HEK-293T [1]; [10]): 1%
Total Cell Count (HEK-293T [1]; [10]): 3112
Growth Rate (HEK-293T [2]; [11]): 0
Growth Rate (HEK-293T [2]; [12]): 1
Growth Rate (HEK-293T [2]; [13]): 1
Growth Rate (HEK-293T [2]; [14]): 1
Growth Rate (HEK-293T [2]; [15]): 0
Growth Rate (Fibroblast; [11]): 1
Growth Rate (Fibroblast; [12]): 0
Growth Rate (Fibroblast; 6 h, replicate number 1, timepoint 6 hours): 0
Growth Rate (Fibroblast; 6 h, replicate number 2, timepoint 6 hours): 1
Growth Rate (Fibroblast; 12 h, replicate number 1, timepoint 12 hours): 0
Growth Rate (Fibroblast; [13]): 1
Growth Rate (Fibroblast; [14]): 0
Growth Rate (Fibroblast; [15]): 0
